Measurements published in ChEMBL document CHEMBL1153079, “Synthesis and biological evaluation of 3',4',5'-trimethoxychalcone analogues as inhibitors of nitric oxide production and tumor cell proliferation” (Bioorg Med Chem, 2009).

Experiments:
Assay type in all cases: functional, cell-based
[1] = tested on: Peritoneal macrophage cell; test: Inhibition of nitric oxide production in LPS/IFN-gamma-stimulated BALB/c mouse peritoneal macrophages by Griess method
Outline: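 Murine peritoneal macrophages were stimulated with LPS (E. coli 055:B5) plus recombinant IFN-γ, and NO in the medium was measured with Griess reagent. Cell viability under the same conditions was checked by MTT. IC50 came from sigmoidal variable-slope dose–response curves. Triplicates were repeated three times (n = 9), reported as mean ± SD.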

[2] = tested on: HepG2; test: Growth inhibition of human HepG2 cells after 48 hrs by MTT assay; conditions: HepG2, 48 h
Outline: (§1)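 Cells were from ATCC and grown in RPMI-1640 with 10% fetal calf serum, antibiotics and L-glutamine. Growth was read by MTT after continuous compound exposure, against a DMSO vehicle control, up to a maximum of 100 µM. IC50 came from sigmoidal variable-slope dose–response curves. Triplicates were run in three independent experiments, reported as mean ± SD.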

[3] = tested on: COLO 205; test: Growth inhibition of human COLO205 cells after 48 hrs by MTT assay; conditions: COLO 205, 48 h; outline: as §1

Row | Compound | IC50 [2] [µM] | IC50 [3] [µM] | IC50 [1] [µM]
1 | COc1cc(C(=O)/C=C/c2ccc(C=O)cc2)cc(OC)c1OC | > 100 | 68.8 | > 50
2 | COc1cc(C(=O)/C=C/c2ccc(C)cc2)cc(OC)c1OC | 52 | 41.5 | 4.5
3 | COc1cc(/C=C/C(=O)c2cc(OC)c(OC)c(OC)c2)ccc1O | > 100 | > 100 | 0.3
4 | COc1cc(C(=O)/C=C/c2cccc(O)c2)cc(OC)c1OC | 94 | 49 | 13.5
5 | COc1cc(C(=O)/C=C/c2ccccc2C=O)cc(OC)c1OC | > 100 | 88 | 27
6 | COc1cc(C(=O)/C=C/c2ccc([N+](=O)[O-])cc2)cc(OC)c1OC | > 100 | 43 | 30
7 | COc1ccc(/C=C/C(=O)c2cc(OC)c(OC)c(OC)c2)c(OC)c1 | > 100 | 82.5 | > 50
8 | COc1cc(C(=O)/C=C/c2cccc(C=O)c2)cc(OC)c1OC | > 100 | 22.5 | > 50
9 | COc1cc(C(=O)/C=C/c2cc([N+](=O)[O-])ccc2O)cc(OC)c1OC | > 100 | 76 | 4.4
10 | COc1cc(C(=O)/C=C/c2cc(O)ccc2O)cc(OC)c1OC | > 100 | > 100 | > 50
11 | COc1cc(C(=O)/C=C/c2ccc(Br)cc2)cc(OC)c1OC | 80 | 22.5 | 20

Stronger by IC50 [2], values ahead:

Row | IC50 [2] [µM] | IC50 [3] [µM] | Compound | IC50 [1] [µM]
12 | 49.5 | 46.4 | COc1ccc(/C=C/C(=O)c2cc(OC)c(OC)c(OC)c2)cc1 | 7.6
13 | 30 | 75 | COc1cc(C(=O)/C=C/c2ccc(N(C)C)cc2)cc(OC)c1OC | 27
14 | 22 | 25.7 | COc1cc(C(=O)/C=C/c2ccc(F)cc2)cc(OC)c1OC | 17.6
15 | 20.3 | > 100 | COc1ccc(/C=C/C(=O)c2cc(OC)c(OC)c(OC)c2)cc1OC | 4.5
16 | 19.6 | 19.2 | COc1cc(/C=C/C(=O)c2cc(OC)c(OC)c(OC)c2)cc(OC)c1OC | 2.8
17 | 16.1 | 18.6 | COc1cc(OC)c(OC)cc1/C=C/C(=O)c1cc(OC)c(OC)c(OC)c1 | 4.6
18 | 16 | 29.7 | COc1cc(C(=O)/C=C/c2ccc(O)cc2)cc(OC)c1OC | 5
19 | 14.9 | 19.8 | COc1cc(C(=O)/C=C/c2ccc(O)c(O)c2)cc(OC)c1OC | 1.5
20 | 13.5 | 13 | COc1cccc(/C=C/C(=O)c2cc(OC)c(OC)c(OC)c2)c1O | 3
21 | 11.5 | 13.2 | COc1cccc(/C=C/C(=O)c2cc(OC)c(OC)c(OC)c2)c1OC | 2.4
22 | 10.6 | 11.2 | COc1ccc(/C=C/C(=O)c2cc(OC)c(OC)c(OC)c2)cc1O | 1.3
23 | 1.8 | 2.2 | COc1cccc(/C=C/C(=O)c2cc(OC)c(OC)c(OC)c2)c1 | 0.3
